What was measured:
Pseudomonas aeruginosa [1] = test: Antibacterial activity against Pseudomonas aeruginosa ATCC 27853 after 18 hrs by broth microdilution method; type: functional; settings: ATCC 27853, 18 h
Method in brief: (§1)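 Broth microdilution per CLSI in cation-adjusted Mueller-Hinton broth. 100 µL inoculum (~10^6 cfu/mL in CaMHB) mixed with 100 µL CaMHB containing compound, 0 to 128 µM. Incubated 18 h at 37 °C. MIC taken as the lowest concentration with no visible growth. Polymyxin B served as positive control. Isolates were stored at -80 °C in tryptone soy broth with 20% glycerol.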

Pseudomonas aeruginosa [2] = test: Antibacterial activity against Pseudomonas aeruginosa isolate 18878B klon 1 after 18 hrs by broth microdilution method; type: functional; settings: isolate 18878B klon 1, 18 h; method in brief: as §1
Acinetobacter baumannii [3] = test: Antibacterial activity against Acinetobacter baumannii isolate 246-01-C after 18 hrs by broth microdilution method; type: functional; method in brief: as §1
Acinetobacter baumannii [4] = test: Antibacterial activity against Acinetobacter baumannii ATCC 17978 after 18 hrs by broth microdilution method; type: functional; settings: ATCC 17978, 18 h; method in brief: as §1
Acinetobacter baumannii [5] = test: Antibacterial activity against Acinetobacter baumannii ATCC 19606 col10 after 18 hrs by broth microdilution method; type: functional; settings: ATCC 19606 = CIP 70.34 = JCM 6841 col10, 18 h; method in brief: as §1
Klebsiella pneumoniae [6] = test: Antibacterial activity against Klebsiella pneumoniae ATCC 13883 after 18 hrs by broth microdilution method; type: functional; settings: ATCC 13883, 18 h; method in brief: as §1
Klebsiella pneumoniae [7] = test: Antibacterial activity against Klebsiella pneumoniae isolate M320445 after 18 hrs by broth microdilution method; type: functional; settings: isolate M320445, 18 h; method in brief: as §1
Klebsiella pneumoniae [8] = test: Antibacterial activity against Klebsiella pneumoniae isolate 1 after 18 hrs by broth microdilution method; type: functional; settings: isolate 1, 18 h; method in brief: as §1
Klebsiella pneumoniae [9] = test: Antibacterial activity against Klebsiella pneumoniae isolate 224-11-C after 18 hrs by broth microdilution method; type: functional; method in brief: as §1
Enterococcus faecium = test: Antibacterial activity against vancomycin-resistant Enterococcus faecium ATCC 700221 after 18 hrs by broth microdilution method; type: functional; settings: ATCC 700221, 18 h; method in brief: as §1
Klebsiella pneumoniae [10] = test: Antibacterial activity against Klebsiella pneumoniae isolate 248-33-D after 18 hrs by broth microdilution method; type: functional; method in brief: as §1
Escherichia coli [11] = test: Antibacterial activity against Escherichia coli N2381 after 18 hrs by broth microdilution method; type: functional; settings: N2381, 18 h; method in brief: as §1
Escherichia coli [12] = test: Antibacterial activity against Escherichia coli N4149 after 18 hrs by broth microdilution method; type: functional; settings: N4149, 18 h; method in brief: as §1
Escherichia coli [13] = test: Antibacterial activity against Escherichia coli N11281 after 18 hrs by broth microdilution method; type: functional; settings: N11281, 18 h; method in brief: as §1
Staphylococcus aureus [14] = test: Antibacterial activity against methicillin-resistant Staphylococcus aureus ATCC 43300 after 18 hrs by broth microdilution method; type: functional; settings: ATCC 43300, 18 h; method in brief: as §1
Staphylococcus aureus [15] = test: Antibacterial activity against vancomycin-intermediate Staphylococcus aureus ATCC 700698 after 18 hrs by broth microdilution method; type: functional; settings: ATCC 700698, 18 h; method in brief: as §1
Staphylococcus aureus [16] = test: Antibacterial activity against vancomycin-resistant Staphylococcus aureus ATCC 700699 after 18 hrs by broth microdilution method; type: functional; settings: ATCC 700699, 18 h; method in brief: as §1
[17] = Selectivity index, ratio of CC50 for human HepG2 cells in presence of 1% FBS to MIC for Pseudomonas aeruginosa ATCC 27853; type: toxicity; settings: read-out: Selectivity Index
Method in brief: (§2)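 Selectivity index is CC50 (1% FBS) divided by MIC. […] They then got compound at 300 to 0.14 µM (3-fold steps) for 24 h at 37 °C, 5% CO2. Resazurin (10 µM, 2 h) was read at ex/em 560/590 in duplicate wells. For MIC, CLSI broth microdilution was run in CaMHB with ~10^6 cfu/mL inoculum and 0–128 µM compound.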

[18] = Selectivity index, ratio of CC50 for human HepG2 cells in presence of 1% FBS to MIC for Pseudomonas aeruginosa isolate 912; type: toxicity; settings: read-out: Selectivity Index; method in brief: as §2
[19] = Selectivity index, ratio of CC50 for human HepG2 cells in presence of 1% FBS to MIC for Pseudomonas aeruginosa isolate 19147nm; type: toxicity; settings: read-out: Selectivity Index; method in brief: as §2
[20] = Selectivity index, ratio of CC50 for human HepG2 cells in presence of 1% FBS to MIC for Pseudomonas aeruginosa isolate 18878B klon 1; type: toxicity; settings: read-out: Selectivity Index; method in brief: as §2
[21] = Selectivity index, ratio of CC50 for human HepG2 cells in presence of 1% FBS to MIC for Pseudomonas aeruginosa isolate M146201; type: toxicity; settings: read-out: Selectivity Index; method in brief: as §2
[22] = Selectivity index, ratio of CC50 for human HepG2 cells in presence of 1% FBS to MIC for Acinetobacter baumannii ATCC 19606; type: toxicity; settings: read-out: Selectivity Index
[23] = Selectivity index, ratio of CC50 for human HepG2 cells in presence of 1% FBS to MIC for Acinetobacter baumannii isolate 246-01-C; type: toxicity; settings: read-out: Selectivity Index
[24] = Selectivity index, ratio of CC50 for human HepG2 cells in presence of 1% FBS to MIC for Acinetobacter baumannii ATCC 17978; type: toxicity; settings: read-out: Selectivity Index
[25] = Selectivity index, ratio of CC50 for human HepG2 cells in presence of 1% FBS to MIC for Acinetobacter baumannii ATCC 19606 col10; type: toxicity; settings: read-out: Selectivity Index
[26] = Selectivity index, ratio of CC50 for human HepG2 cells in presence of 1% FBS to MIC for Acinetobacter baumannii ATCC 17978 col10; type: toxicity; settings: read-out: Selectivity Index
[27] = Selectivity index, ratio of CC50 for human HepG2 cells in presence of 1% FBS to MIC for Klebsiella pneumoniae ATCC 13883; type: toxicity; settings: read-out: Selectivity Index
[28] = Selectivity index, ratio of CC50 for human HepG2 cells in presence of 1% FBS to MIC for Klebsiella pneumoniae isolate M320445; type: toxicity; settings: read-out: Selectivity Index
[29] = Selectivity index, ratio of CC50 for human HepG2 cells in presence of 1% FBS to MIC for Klebsiella pneumoniae isolate 1; type: toxicity; settings: read-out: Selectivity Index
[30] = Selectivity index, ratio of CC50 for human HepG2 cells in presence of 1% FBS to MIC for Escherichia coli N11281; type: toxicity; settings: read-out: Selectivity Index
[31] = Selectivity index, ratio of CC50 for human HepG2 cells in presence of 1% FBS to MIC for vancomycin-resistant Enterococcus faecium ATCC 700221; type: toxicity; settings: read-out: Selectivity Index; method in brief: as §2
[32] = system: Mycobacterium tuberculosis; test: Antimycobacterial activity against Mycobacterium tuberculosis H37Rv ATCC 25618 after 7 days by resazurin dye based assay; type: functional; settings: H37Rv ATCC 25618, 168 h
Method in brief: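 H37Rv grown at 37 °C in 7H9 with 10% ADC, 0.5% glycerol and 0.02% tyloxapol. Compounds serially diluted in water, 0 to 10 µM, in triplicate. Culture adjusted to OD600 0.001 and incubated 7 days at 37 °C. Resazurin (0.05% w/v) added for 4-24 h and fluorescence read at 590 nm. MIC is the lowest concentration giving complete growth inhibition versus untreated. Rifampicin served as control.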

[33] = Selectivity index, ratio of CC50 for human HepG2 cells in presence of 1% FBS to MIC for Mycobacterium tuberculosis H37Rv ATCC 25618; type: toxicity; settings: read-out: Selectivity Index
[34] = Selectivity index, ratio of CC50 for human HepG2 cells in presence of 1% FBS to IC50 for CQ-sensitive GFP-fused Plasmodium falciparum D10; type: toxicity; settings: read-out: Ratio IC50

Structure (SMILES) | MIC (Pseudomonas aeruginosa [1]) [µM] | MIC (Pseudomonas aeruginosa [2]) [µM] | MIC (Acinetobacter baumannii [3]) [µM] | MIC (Acinetobacter baumannii [4]) [µM] | MIC (Acinetobacter baumannii [5]) [µM] | MIC (Klebsiella pneumoniae [6]) [µM] | MIC (Klebsiella pneumoniae [7]) [µM] | MIC (Klebsiella pneumoniae [8]) [µM] | MIC (Klebsiella pneumoniae [9]) [µM] | MIC (Enterococcus faecium) [µM] | MIC (Klebsiella pneumoniae [10]) [µM] | MIC (Escherichia coli [11]) [µM] | MIC (Escherichia coli [12]) [µM] | MIC (Escherichia coli [13]) [µM] | MIC (Staphylococcus aureus [14]) [µM] | MIC (Staphylococcus aureus [15]) [µM] | MIC (Staphylococcus aureus [16]) [µM] | selectivity ratio [17] | selectivity ratio [18] | selectivity ratio [19] | further results
Cc1ccc2c(c1)-c1ccccc1[I+]2 | > 73 | 9 | 9 | 9 | 9 | 72 | 72 | > 72 | > 72 | 4.5 | 72 | 72 | > 72 | 72 | 9 | 18 | 18 | > 0.52 | 4.2 | 4.2 | selectivity ratio [20]: 4.2; selectivity ratio [21]: 1; selectivity ratio [22]: 2.2; selectivity ratio [23]: 4.2; selectivity ratio [24]: 4.2; selectivity ratio [25]: 4.2; selectivity ratio [26]: 33; selectivity ratio [27]: 0.52; selectivity ratio [28]: 0.52; selectivity ratio [29]: > 0.52; selectivity ratio [30]: 0.52; selectivity ratio [31]: 8.3; MIC [32]: 0.57 µM; selectivity ratio [33]: 66; selectivity ratio [34]: 500
Fc1ccc2c(c1)-c1ccccc1[I+]2 | 18 | 2.2 | 4.5 | 2.2 | 2.2 | 18 | 18 | 36 | 36 | 4.5 | 18 | 18 | 36 | 18 | 4.5 | 18 | 9.1 | 0.67 | 5.3 | 11 | selectivity ratio [20]: 5.3; selectivity ratio [21]: 2.7; selectivity ratio [22]: 2.7; selectivity ratio [23]: 2.7; selectivity ratio [24]: 5.3; selectivity ratio [25]: 5.3; selectivity ratio [26]: 2; selectivity ratio [27]: 0.67; selectivity ratio [28]: 0.67; selectivity ratio [29]: 0.33; selectivity ratio [30]: 0.67; selectivity ratio [31]: 2.7; MIC [32]: 0.29 µM; selectivity ratio [33]: 41; selectivity ratio [34]: 125
N#Cc1ccc2c(c1)-c1ccccc1[I+]2 | 71 | 8.8 | 18 | 4.4 | 2.2 | 35 | 71 | > 71 | > 71 | 1.1 | 71 | 71 | > 71 | 71 | 1.1 | 8.8 | 8.8 | 0.32 | 2.5 | 5.1 | selectivity ratio [20]: 2.5; selectivity ratio [21]: 2.5; selectivity ratio [22]: 0.13; selectivity ratio [23]: 0.13; selectivity ratio [24]: 5.1; selectivity ratio [25]: 10; selectivity ratio [26]: 10; selectivity ratio [27]: 0.63; selectivity ratio [28]: 0.32; selectivity ratio [29]: > 0.32; selectivity ratio [30]: 0.32; selectivity ratio [31]: 20; MIC [32]: 0.29 µM; selectivity ratio [33]: 78; selectivity ratio [34]: 531
COc1ccc2c(c1)-c1ccccc1[I+]2 | > 70 | 35 | 35 | 18 | 8.7 | 70 | 70 | > 70 | > 70 | 4.4 | > 70 | > 70 | > 70 | > 70 | 18 | 35 | 35 | > 0.29 | 2.3 | 1.2 | selectivity ratio [20]: 0.58; selectivity ratio [21]: 0.29; selectivity ratio [22]: 0.58; selectivity ratio [23]: 0.58; selectivity ratio [24]: 1.2; selectivity ratio [25]: 2.3; selectivity ratio [26]: 4.6; selectivity ratio [27]: 0.29; selectivity ratio [28]: 0.29; selectivity ratio [29]: > 0.29; selectivity ratio [30]: > 0.29; selectivity ratio [31]: 4.6; MIC [32]: 1.1 µM; selectivity ratio [33]: 19; selectivity ratio [34]: 213
Cc1ccc2c(c1)[I+]c1ccccc1-2.O=S(=O)([O-])C(F)(F)F | 72 | 4.5 | 18 | 4.5 | 4.5 | 72 | 36 | 72 | 72 | 4.5 | 72 | 72 | 72 | 36 | 4.5 | 9.1 | 9.05 | 0.05 | 0.81 | 0.81 | selectivity ratio [20]: 0.81; selectivity ratio [21]: 0.11; selectivity ratio [22]: 0.41; selectivity ratio [23]: 0.21; selectivity ratio [24]: 0.81; selectivity ratio [25]: 0.81; selectivity ratio [26]: 3.2; selectivity ratio [27]: 0.05; selectivity ratio [28]: 0.11; selectivity ratio [29]: 0.05; selectivity ratio [30]: 0.11; selectivity ratio [31]: 0.81; MIC [32]: 0.57 µM; selectivity ratio [33]: 6.4; selectivity ratio [34]: 15.8
Clc1ccc2c(c1)-c1ccccc1[I+]2 | 8.7 | 2.2 | 4.3 | 2.2 | 2.2 | 8.7 | 35 | 35 | 35 | 8.7 | 17 | 17 | 17 | 17 | 2.2 | 4.3 | 4.3 | 1.9 | 3.7 | 3.7 | selectivity ratio [20]: 7.5; selectivity ratio [21]: 3.7; selectivity ratio [22]: 3.7; selectivity ratio [23]: 3.7; selectivity ratio [24]: 7.5; selectivity ratio [25]: 7.5; selectivity ratio [26]: 30; selectivity ratio [27]: 1.9; selectivity ratio [28]: 0.47; selectivity ratio [29]: 0.47; selectivity ratio [30]: 0.93; selectivity ratio [31]: 1.9; MIC [32]: 0.54 µM; selectivity ratio [33]: 30; selectivity ratio [34]: 194

From ChEMBL document CHEMBL4145448, “Broad activity of diphenyleneiodonium analogues against Mycobacterium tuberculosis, malaria parasites and bacterial pathogens” (Eur J Med Chem, 2018)
